Legend:
[1] = organism: Mus musculus; test: In vitro degradation rate constant in Mouse serum; assay type: ADME
Outline: (§1)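 Prodrug added from DMSO standard to an initial 50 or 10 µg/mL in one of four media at 37 °C with shaking: fresh human serum, fresh mouse serum, mouse brain homogenate (1:1 g/mL in physiological phosphate buffer), or phosphate buffer pH 7.4. Sampled 0–10 h. Dihydropyridine, quaternary salt and parent drug were measured by ion-pair HPLC at 260 nm. k is the terminal-phase ln(concentration)–time regression slope, with the associated half-life.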

[2] = In vitro degradation rate constant in phosphate buffer at pH 7.4; assay type: ADME; outline: as §1
[3] = Half life in Mouse brain hom; assay type: ADME, organism-based; details: brain homogenate; outline: as §1
[4] = Half life in Mouse serum; assay type: ADME, organism-based; outline: as §1
[5] = Half life in phosphate buffer at pH 7.4; assay type: ADME; outline: as §1
[6] = organism: Mus musculus; test: In vitro degradation rate constant Mouse brain hom; assay type: ADME; outline: as §1
[7] = organism: Homo sapiens; test: In vitro degradation rate constant in Human serum; assay type: ADME; outline: as §1
[8] = In vitro anti-HIV activity was determined in peripheral blood mononuclear cells.; assay type: functional, Homo sapiens
[9] = Half life in Human serum; assay type: ADME, organism-based; outline: as §1
[10] = in vivo; details: serum
[11] = in vivo; details: brain
[12] = (§2) Half life of the compound; assay type: ADME
[13] = Relative brain exposure of the compound
[14] = serum
[15] = as §2; assay type: functional

Structure (SMILES) | Rate constant [1] | Rate constant [2] | half-life [3] | half-life [4] | half-life [5] | Rate constant [6] | Rate constant [7] | EC50 ([8]; Homo sapiens) | half-life [9] | AUC [10] | AUC [11] | T1/2 [12] | Rel brain exposure [13] | AUC | AUC [14] | half-life [12] | T1/2 [15] | EC50 [8]
Cc1cn([C@H]2C[C@H](N=[N+]=[N-])[C@@H](COC(=O)C3=CN(C)C=CC3)O2)c(=O)[nH]c1=O | 0.49 h⁻¹ | 0.21 h⁻¹ | 10.8 min | 84 min | 194 min | 3.89 h⁻¹ | 0.09 h⁻¹ | 1.6 nM | 462 min | 1270 ng·h/mL |  |  |  |  |  |  |  | 
Cc1cn([C@H]2C[C@H](N=[N+]=[N-])[C@@H](COC(=O)c3ccc[n+](C)c3)O2)c(=O)[nH]c1=O.[I-] | 0.64 h⁻¹ | 0.55 h⁻¹ | 101 min | 64.8 min | 75 min | 0.41 h⁻¹ | 0.02 h⁻¹ |  | 2080 min | 600 ng·h/mL | 1290 ng·h/mL |  |  |  |  |  |  | 
C[n+]1cccc(C(=O)OC[C@H]2O[C@@H](n3ccc(=O)[nH]c3=O)C[C@@H]2N=[N+]=[N-])c1.[I-] | 1.36 h⁻¹ | 0.8 h⁻¹ | 39 min | 30.6 min | 52.2 min | 1.07 h⁻¹ | 0.14 h⁻¹ |  | 297 min | 1210 ng·h/mL | 3910 ng·h/mL |  |  |  |  |  |  | 
[N-]=[N+]=N[C@H]1C[C@H](n2ccc(=O)[nH]c2=O)O[C@@H]1CO (stereo in doubt; form 1) [NAVURIDINE] |  |  |  |  |  |  |  |  |  |  |  | 4.34 h | 5.47 | 11.43 µg·h/mL | 25.79 µg·h/mL |  |  | 
Cc1cn([C@H]2C[C@H](N=[N+]=[N-])[C@@H](CO)O2)c(=O)[nH]c1=O [ZIDOVUDINE] |  |  |  |  |  |  |  | 2 nM |  | 26600 ng·h/mL |  |  |  |  | 25.38 µg·h/mL | 32.4 min | 15.8 h | 
CN1C=CCC(C(=O)OC[C@H]2O[C@@H](n3ccc(=O)[nH]c3=O)C[C@@H]2N=[N+]=[N-])=C1 | 1.24 h⁻¹ | 0.33 h⁻¹ | 10.2 min | 33.6 min | 128 min | 4.15 h⁻¹ | 0.16 h⁻¹ |  | 260 min | 4430 ng·h/mL |  |  |  |  |  |  |  | 1000 nM
[N-]=[N+]=N[C@H]1C[C@H](n2ccc(=O)[nH]c2=O)O[C@@H]1CO (stereo in doubt; form 2) [NAVURIDINE] |  |  |  |  |  |  |  | 200 nM |  | 25800 ng·h/mL |  | 0.84 h |  | 2.09 µg·h/mL |  |  |  | 

Source: ChEMBL document CHEMBL1124875, “Brain targeting of anti-HIV nucleosides: synthesis and in vitro and in vivo studies of dihydropyridine derivatives of 3'-azido-2',3'-dideoxyuridine and 3'-azido-3'-deoxythymidine” (J Med Chem, 1990)
